{"data": "Experimental data of several laboratories", "effect on": "thermal stability", "technique": "DSF", "SIRT2": "NAD-dependent protein deacetylase sirtuin-2 (SIRT2, Homo sapiens, UniProt Q8IXJ6)", "GAK": "Cyclin-G-associated kinase (GAK, Homo sapiens, UniProt O14976)", "DCLK1": "Serine/threonine-protein kinase DCLK1 (DCLK1, Homo sapiens, UniProt O15075)", "lecA": "PA-I galactophilic lectin (lecA, Pseudomonas aeruginosa, UniProt Q05097)", "note": "Lines come from different studies, so protocols differ."}
{"SMILES": "Cc1cc(C)nc(SCC(=O)Nc2ncc(Cc3cccc(OCc4cn(Cc5ccc(OCCN6CCOCC6)cc5)nn4)c3)s2)n1", "target": "SIRT2", "setting": "25 µM", "ΔTm [°C]": 6.63}
{"SMILES": "Fc1cc(Nc2ccnc3ccc(C(F)(F)F)cc23)cc(F)c1F", "target": "GAK", "setting": "10 µM", "ΔTm [°C]": 3.7}
{"SMILES": "CCC1(CC)NC(=O)c2c(c3ccc(Cl)c(Cl)c3n2C)C1C#N (centres unmarked)", "target": "DCLK1", "setting": "10 µM", "ΔTm [°C]": 0}
{"SMILES": "CCCCCCCC(=O)Nc1ncc(Cc2cccc(OCc3cn(CCOC)nn3)c2)s1", "target": "SIRT2", "setting": "25 µM", "ΔTm [°C]": 4.28}
{"SMILES": "CCN1CCC2(CC1)NC(=O)c1c(c3ccc(Cl)c(Cl)c3n1C)C2C#N (racemic)", "target": "DCLK1", "setting": "10 µM", "ΔTm [°C]": 0.1}
{"SMILES": "CC(C)(C)c1ccc(O)c(O)c1", "target": "lecA", "setting": "4 mM", "ΔTm [°C]": -15.4}
{"SMILES": "COc1ccccc1Nc1ccnc2ccc(C(F)(F)F)cc12", "target": "GAK", "setting": "10 µM", "ΔTm [°C]": 3}
{"SMILES": "Cc1cc(C)nc(SCC(=O)Nc2ncc(Cc3cccc(OCc4cn(Cc5ccccc5C)nn4)c3)s2)n1", "target": "SIRT2", "setting": "25 µM", "ΔTm [°C]": 4.26}
{"SMILES": "Cn1c2c(Cl)c(Cl)ccc2c2cn[nH]c(=O)c21", "target": "DCLK1", "setting": "10 µM", "ΔTm [°C]": -0.2}
{"SMILES": "N#Cc1cccc(O)c1O", "target": "lecA", "setting": "4 mM", "ΔTm [°C]": 1.8}
{"SMILES": "FC(F)(F)c1ccc2nccc(Nc3ccc(Cl)cc3)c2c1", "target": "GAK", "setting": "10 µM", "ΔTm [°C]": 4.3}
